The list is not random: actives were taken first. Their share in the collection is about 2.6%.
SENP6 block – SENP6 protease inhibitors, primary screen, biochemical, luminescence, uHTS; Sentrin-specific protease 6 (Homo sapiens), Q9GZR1; Recombinant SENP6 catalytic domain, aminoluciferin luminescence; inhibition, % at 10 µM; 1.8% of 330,000 active; AID 2599, 2010;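 active = inhibition above about 50% at the single tested dose, limit read from the data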;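 note: plate controls were DMSO wells with enzyme for no effect and DMSO wells lacking enzyme for full effect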
SENP1 inh – human SENP1 catalytic domain inhibitors, primary screen, biochemical, FRET, uHTS; Sentrin-specific protease 1 (Homo sapiens), Q9P0U3; recombinant SENP1 catalytic domain, CyPet-SUMO1-YPet FRET cleavage; inhibition, % at 10 µM; 0.21% of 360,000 active; AID 624204, 2012;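 active = inhibition at least 30% at 10 µM, raw YFP signal under a set limit, fluorescence ratio 0.5 to 1.5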;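 note: 0% = enzyme with DMSO and 100% = no enzyme wells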
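Test system: recombinant human SENP1 catalytic domain, His6-tagged / Medium: pH 8 Tris buffer with EDTA, NaCl, BME, BSA, NP40, catalase / Also added: SUMO1 FRET substrate flanked by Cypet and Ypet, 25 nM / Times: 50 min reaction at room temperature / Signal: FRET, CFP and YFP emission / Control set: no-enzyme low control and enzyme-plus-DMSO high control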
SENP8 block-1 – human SENP8 protease inhibitors, primary screen, biochemical, fluorescence, Nedd8 protein substrate, uHTS | inhibition, % at 20 µM | 0.64% of 360,000 active | recombinant SENP8; in the data active = inhibition mostly above about 40%, no sharp cut-off; inactive = mostly below about 27%
SENP7 inh – SENP7 protease inhibitors, primary screen, biochemical, luminescence, uHTS. recombinant SENP7, Z-RLRGG-aminoluciferin luminescence, 40 min. Sentrin-specific protease 7 (Homo sapiens), Q9BQF6. AID 434973, 2010. 1.5% of 330,000 active. inhibition, % at 5 µM;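 active = inhibition above about 50% at the single test dose, limit read from the data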;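 note: plate controls were DMSO with enzyme for no effect and no enzyme buffer wells for full effect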
Target sequence (Q9BQF6 706-1050 limits assumed): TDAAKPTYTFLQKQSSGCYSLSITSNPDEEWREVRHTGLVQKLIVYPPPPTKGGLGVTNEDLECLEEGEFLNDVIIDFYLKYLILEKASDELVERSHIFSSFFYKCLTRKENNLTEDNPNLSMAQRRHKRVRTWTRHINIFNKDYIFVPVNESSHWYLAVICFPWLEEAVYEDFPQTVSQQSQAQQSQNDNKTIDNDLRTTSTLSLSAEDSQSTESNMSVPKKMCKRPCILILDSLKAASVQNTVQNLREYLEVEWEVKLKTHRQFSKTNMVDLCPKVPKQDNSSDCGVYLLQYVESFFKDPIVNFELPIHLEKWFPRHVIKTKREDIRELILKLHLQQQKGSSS
Platelet DG rel – inhibitors of platelet dense granule secretion, primary screen, cell-based, MLPCN, human platelets | human platelet-rich plasma, SFLLRN dense granule ATP release, luminescence | inhibition, %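 (compounds screened at 7.5 µM in platelet-rich plasma)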 | 0.22% of 300,000 active | AID 1663, 2009;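 active = mean replicate score, as percent of positive control, at or above 50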
SENP8 block-2 – SENP8 protease inhibitors, primary screen, biochemical, luminescence; AID 2540, 2010; inhibition, % at 10 µM; purified SENP8, Z-RLRGG-aminoluciferin cleavage; 1.2% of 330,000 active; in the data active = inhibition above about 50%
SENP8 confirm – SENP8 protease inhibitors, retest, confirmation, biochemical, luminescence, single concentration | shares compounds with SENP7 inh | Recombinant SENP8, Z-RLRGG-aminoluciferin luminescence, 60 min | inhibition, % at 12.5 µM | 40% of 6,200 active | AID 488912, 2010;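 active = mean inhibition across replicates above about 50%, limit read from the data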
SENP6 confirm – SENP6 protease inhibitors, confirmation, biochemical, luminescence, single concentration. shares compounds with SENP7 inh. recombinant SENP6, Z-RLRGG-aminoluciferin luminescence. inhibition, % at 12.5 µM. 58% of 6,200 active
SENP7 confirm – SENP7 protease inhibitors, retest, confirmation, biochemical, luminescence, single concentration | shares compounds with SENP7 inh | recombinant SENP7, Z-RLRGG-aminoluciferin luminescence, 40 min | inhibition, % at 12.5 µM | 69% of 6,200 active
Casp3 SENP sel – caspase-3 protease inhibitors, confirmation, selectivity assay for SENP inhibitor project, biochemical, single concentration. 60% of 6,200 active. shares compounds with SENP7 inh. inhibition, % at 12.5 µM. purified caspase-3, Z-DEVD-aminoluciferin luminescence, 60 min;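 active = mean inhibition above about 50%, limit read from the data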;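 note: plate controls were enzyme with DMSO for no effect and wells without caspase-3 for full effect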
Luc interf – luminescence interference (SENP counter-screen) | shares compounds with SENP7 inh | Pre-incubated SENP8/Z-RLRGG-aminoluciferin, luciferase luminescence interference | inhibition, % at 12.5 µM | 39% of 6,200 active;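 active = mean inhibition above about 50% when retested at one dose, limit read from the data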;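 note: plate controls were DMSO wells with completed reaction for no effect and substrate without enzyme for full effect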
The depositor's hits bear a star; . = no result given.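 Rule for the calls, unless noted: active = mean inhibition above about 50% in the one-dose retest (limit read from the data); inactive = the rest.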

SMILES	SENP6 block	SENP1 inh	SENP8 block-1	SENP7 inh	Platelet DG rel	SENP8 block-2	SENP8 confirm	SENP6 confirm	SENP7 confirm	Casp3 SENP sel	Luc interf
Cc1nn(-c2ccccc2Cl)c(Cl)c1/C=N/Nc1nc2ccccc2s1	33.7	-4.4	-45.3	81.5*	17.1	5.2	-9.3	-4.0	-6.6	-4.0	6.2
CC1CCCC(C)N1CCCNC(=O)C(=O)Nc1ccc2nc3n(c(=O)c2c1)CCCCC3 (stereo not drawn)	-8.3	-1.4	9.6	10.4	-7.7	-17.3	.	.	.	.	.
C/C(=N\NC(=O)c1n[nH]c2c1CCC2)c1ccco1	69.4*	1.4	8.8	59.5*	30.6	55.2*	11.7	67.8*	90.9*	90.9*	65.0*
Cc1cc2ncc(-c3ccc(Cl)cc3)cn2n1	-1.4	1.4	2.4	30.1	9.1	39.3	.	.	.	.	.
Oc1ccc(/C=C/c2ccc3ccccc3n2)cc1	101.0*	19.7	-394.7	101.6*	90.2*	98.4*	99.6*	100.3*	103.2*	99.0*	97.6*
O=C(Nc1ccc2nc(-c3ccccc3)[nH]c2c1)c1ccco1	19.7	-1.4	-237.1	9.5	-2.2	-4.7	.	.	.	.	.
CC(=O)Nc1nc2ccc(Br)cc2s1	80.1*	-3.0	13.2	70.2*	1.9	56.2*	71.6*	69.2*	91.5*	74.2*	58.9*
O=[N+]([O-])c1ccc(N=NNc2ccccc2)cc1	59.3*	1.3	-7.4	39.8	-0.3	29.4	47.5	48.6	75.4*	16.8	25.2
CCCc1nc(-c2ccc(-c3ccc(F)cc3)cc2)no1	51.5*	1.2	12.9	57.1*	-6.7	6.1	14.1	15.8	20.1	28.3	12.7
COc1cc(/C=N/NC(=O)c2cncc(Br)c2)cc([N+](=O)[O-])c1O	82.6*	-32.2	27.8	71.7*	-2.2	66.4*	83.5*	79.6*	96.2*	83.7*	60.8*
c1ccc2sc(-c3ccc4c(c3)OCO4)nc2c1	97.2*	-1.1	-278.4	100.0*	.	95.8*	97.7*	100.0*	102.8*	98.4*	95.1*
C(=NN=C(NN=Cc1cccs1)NN=Cc1cccs1)c1cccs1	.	13.3	-6.9	.	.	.	.	.	.	.	.
Cc1cc(NC(=S)Nc2cccc3ccccc23)n[nH]1	-3.7	2.5	-137.7	4.8	2.4	-11.3	.	.	.	.	.
CCOC(=O)C1CCN(Cc2cnc(Oc3ccc(C(C)(C)C)cc3)s2)CC1	3.8	0.6	11.5	102.1*	-0.8	1.3	2.9	0.2	1.3	1.4	-1.6
C/C(=N\Nc1nc2ccccc2s1)c1cccs1	60.2*	4.5	-19.3	83.9*	2.9	75.1*	91.5*	91.0*	98.0*	60.3*	30.2
O=C(Nc1ccccc1)C1Cc2c(-c3ccco3)ccnc2O1 (stereo not drawn)	.	1.6	14.6	.	.	.	.	.	.	.	.
CCc1nnc(NC(=O)C2=CCN(S(=O)(=O)c3ccc(F)cc3)CC2)s1	-6.6	2.6	4.1	-4.0	24.1	-3.6	.	.	.	.	.

Screens deposited in PubChem BioAssay by several laboratories.
